Screening results as filed in PubChem BioAssay.
An excerpt weighted towards active compounds, which were near 2.2% of everything screened.
Cneo AK release: Cryptococcus neoformans lysis via adenylate kinase release. hit rate 0.2% among 360,000. lysis activity, % at 15 µM. C. neoformans lysis, adenylate kinase release luminescence, 4 h; normalised: neutral wells 0, clomiphene wells 100;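 active = mean lysis activity across replicates of at least 80%, whatever share of replicates individually reach that level; inactive = mean lysis activity below 80%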
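Material – Cryptococcus neoformans yeast cells · Quantity – 5 × 10^6 yeast cells/mL · Buffer or medium – YPD medium · Compound – single dose · Timing – 4 h static compound exposure, 37 °C, read 1 h post-reagent · Signal – adenylate kinase release luminescence · Read-out basis – lysis from increased AK signal · Benchmarks – Clomiphene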
Ecoli rRNA inh: inhibits bacterial ribosomal RNA function over humanized ribosomes; hit rate 1.6% among 350,000; E. coli WT GFP vs humanized-ribosome RFP mutants, fluorescence, 24 h; stronger effect = lower value; DMSO median 0, no signal -100; AID 720706; GFP signal change (wild-type ribosome), % (concentration not given with the values);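 active = significant combined selectivity score with lowered wild-type GFP, culture density cut under 30%, mutant RFP and density less affected; inactive = any of these conditions unmet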
CR mimetic SO: yeast age-related superoxide inhibition as caloric restriction mimetic; hit rate 0.18% among 330,000; S. cerevisiae aged cells, superoxide DHE fluorescence; stronger effect = lower value; superoxide response (% of plate mean), % at 10 µM; AID 2690;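 active = superoxide response under a set limit, about three screen SD below normal, cut at about 65% in these data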;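 note: yeast aged for seven days with compound at 30 °C before DHE staining; 100% = average MFI of all compound-treated wells on the plate with controls excluded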
PglD inh: PglD (C. jejuni) enzyme inhibition; purified PglD enzyme, DTNB colorimetric CoA detection; AID 602405; inhibition, % at 12.5 µM; hit rate 0.098% among 360,000; in the data active = inhibition above about 16%, passing the limit was not always enough
SUMO Mot1 rescue: blocks SUMOylation pathway, rescuing yeast Mot1-301 growth | S. cerevisiae Mot1-301 growth rescue, ATP luminescence, 38.5C; percent above DMSO median, 100 means doubled | growth rescue, % at 18.8 µM | hit rate 1% among 320,000;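 active = every valid replicate shows activation above 250% relative to neutral control wells; inactive = the rest, any valid replicate at or below 250%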;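 note: OY570 slx delta 5 strain wells were the positive control but not used for scaling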
Active calls of the source: *; i = inactive; . = no result shown.

SMILES | Cneo AK release | Ecoli rRNA inh | CR mimetic SO | PglD inh | SUMO Mot1 rescue
COc1ccc(CCN2C(=O)CC(C(N)=O)SC2=Nc2ccccc2)cc1 (stereo not given) | 0 | -27* | 101 | -35 | -3
C[C@@H]1CN([C@H](C)CO)C(=O)Cc2cc(NC(=O)C3CC3)ccc2O[C@@H]1CN(C)Cc1ccc(C(=O)O)cc1 | 39 | 1 | . | 6 | .
CC(=N\Nc1ccc(Cl)cc1)/C(=N/O)C(=O)Nc1ccccc1 | -13 | . | 82 | 14 | 256*
Nc1nc2cc3c(cc2cc1C(=O)NCCc1c[nH]c2ccccc12)OCO3 | . | -25* | . | . | .
COc1ccccc1NC(=O)N[C@H]1CC[C@@H](CCNS(=O)(=O)c2ccc(Cl)cc2)O[C@@H]1CO | 1 | -2 | . | 2 | .
Cc1ccc(-n2c(CCC(=O)O)ccc2-c2cccs2)cc1 | -3 | -28* | 110 | -1 | -9
COC(=O)[C@@H]1C[C@H]2CC[C@H](O)C[C@H]2N1Cc1ccccc1OS(=O)(=O)c1ccc(C)cc1 | -1 | -1 | . | -2 | -3
C/C=C/c1ccc([C@@H]2[C@@H](CO)N(C(=O)CC)[C@@H]2CNC(=O)C2CC2)cc1 | 1 | 0 | . | -3 | .
COc1cc(C2C(C#N)=C(C)NC3=C2C(=O)CC(C)(C)C3)cc(OC)c1O (stereo not given) | 1 | 15 | 108 | -1 | 348*
O=C(CSc1nc2ccccc2s1)Nc1ccc2c(c1)OCO2 | . | -28* | 83 | . | 22
NS(=O)(=O)c1ccc(NC(=O)COC(=O)/C(=C/c2cccs2)c2cccs2)cc1 | 1 | -18* | 100 | 0 | 0
C/C=C/c1ccc2c(c1)O[C@@H](CN(C)C(=O)NC1CCCC1)[C@H](C)CN([C@H](C)CO)S2(=O)=O | -12 | -1 | . | 0 | .
O=C(Nc1ccccc1)NC1(c2cn(CC(=O)N3CCN(c4ccccc4)CC3)nn2)CCCCC1 | -8 | . | . | 4 | .
COc1cccc(/C=N/Nc2nc(-c3cccnc3)nc3ccccc23)c1 | . | 13 | 94 | . | 314*
COc1ccc2c3c(n(C)c2c1)[C@H](CO)N(C(=O)c1ccc(F)cc1)CC31CCN(CC2CC2)CC1 | . | 2 | . | . | .
O=c1cc(O)c(-c2ccc(Cl)c(Cl)c2)c(Cl)[nH]1 | -1 | -27* | 93 | -3 | i
c1ccc2c(C3=NNC(=NC4CCCCC4)SC3)c[nH]c2c1 | . | -34* | 112 | . | -6
CO[C@H]1CN(C)C(=O)c2cc(NC(C)=O)ccc2OC[C@@H](C)N(C(=O)C2CC2)C[C@H]1C | -2 | -3 | . | 1 | .
O=S(=O)(Nc1nc2ccccc2nc1NCC1CCCO1)c1cccc(Cl)c1 (stereo not given) | 2 | -24* | 104 | 1 | -3
C[C@H](CO)N1C[C@H](C)[C@@H](CN(C)C(=O)N[C@H](C)c2ccccc2)OCc2ccccc2-c2c(n(C)c3ccccc23)C1=O | -3 | -7 | . | -5 | .
CC(C)CC#Cc1ccc2c(c1)O[C@@H](CN(C)C(=O)c1cccnc1)[C@@H](C)CN([C@@H](C)CO)S2(=O)=O | -5 | 2 | . | 4 | .
Cc1cc(/C=C2\C(=N)N3N=CSC3=NC2=O)c(C)n1Cc1ccccc1 | 4 | -33* | 91 | -11 | -4
COc1ccc(CN(C)C[C@@H]2OCCCC[C@@H](C)Oc3ccc(NS(=O)(=O)c4c(C)noc4C)cc3C(=O)N([C@H](C)CO)C[C@H]2C)cc1 | 4 | -2 | . | 4 | .
O=C(C[C@H]1CC[C@@H]2[C@H](COC[C@@H](O)CN2Cc2cccc(-c3ccncc3)c2)O1)N1CCN(c2ccccc2)CC1 | 3 | -7 | . | 0 | .
COc1ccccc1/C=C/C(=O)N1CCC(c2ccccc2)C1 (stereo not given) | . | -23* | 98 | . | 13
SMILES | Cneo AK release | Ecoli rRNA inh | CR mimetic SO | PglD inh | SUMO Mot1 rescue
O=C(NCC[C@H]1CC[C@@H](NC(=O)c2cccnc2)[C@H](CO)O1)Nc1ccc(Cl)cc1 | 3 | 0 | . | -1 | .
CC(=O)N1CCc2cc(S(=O)(=O)Nc3ccc(C)cc3C)ccc21 | 0 | 4 | 96 | . | -13
COc1ccc(CCn2c(N)c(S(=O)(=O)c3cccs3)c3nc4ccccc4nc32)cc1OC | -1 | -21* | 93 | -2 | -10
CCCC(=O)N1CCC2(CC1)CN(C(=O)CC1CC1)[C@H](CO)c1c2c2ccc(OC)cc2n1C | . | -1 | . | . | .
Cc1nnc(NC(=O)CSc2nc3ccccc3[nH]2)s1 | . | 0 | 88 | . | 54
O=C(c1ccccc1)c1c(O)nc(-c2ccccc2)n(-c2ccccc2)c1=O | 2 | -25* | 112 | 1 | 248
CCOC(=O)/C(=N\Nc1cccc(C(F)(F)F)c1)N1CCOCC1 | . | -3 | 91 | . | 266*
Cc1noc(C)c1NC(=O)Nc1cccc2c1O[C@H](CN(C)CC1CCCCC1)[C@H](C)CN([C@H](C)CO)C2=O | 55 | 0 | . | 18* | .
C[C@H](CO)N1C[C@H](C)[C@H](CN(C)Cc2ccccc2F)Oc2cc(C3=CCCC3)ccc2S1(=O)=O | 101* | 2 | . | -1 | .
O=C(/C=C/c1ccco1)NC1CCCC1 | . | 20 | 110 | . | 693*
O=C(C[C@@H]1C=C[C@@H](NC(=O)CN2CCOCC2)[C@H](CO)O1)NCCc1ccncc1 | . | 4 | . | . | .
C[C@H](CO)N1C[C@H](C)[C@@H](CN(C)S(=O)(=O)c2cccs2)Oc2c(NS(=O)(=O)c3cccs3)cccc2C1=O | . | -6 | . | . | .
CC1CCC(C(=O)NC(C(=O)NCc2ccccn2)C(C)C)CC1 (stereo not given) | -9 | . | 101 | 4 | 344*
Fc1ccc(N2CCN(c3nc(CN4CCOCC4)nc4scc(-c5ccccc5)c34)CC2)cc1 | . | -25* | 86 | . | 159
O=C(Nc1ccccc1F)Nc1ccccc1N1CCCCC1 | 8 | -31* | 100 | -1 | 7
CN(C)S(=O)(=O)c1ccc(N2CCCC2)c(C(=O)Nc2ccc(C(N)=O)cc2)c1 | . | 1 | 98 | . | 261*
COc1ccc(S(=O)(=O)N2CCCc3nc(C)c(C)cc32)cc1 | . | -15* | . | . | .
O=C(N[C@@H]1CC[C@@H](CCn2cc(-c3ccccn3)nn2)O[C@@H]1CO)c1cccnc1 | 1 | 0 | . | -2 | .
COc1cc(OC)cc(C(=O)NNC(=O)CCc2ccccc2)c1 | . | 8 | 109 | . | 234
Cn1c(=O)c2nc(Cl)c(-c3ccccc3)nc2n(C)c1=O | . | 9 | 92 | . | 9
CO[C@@H]1CN(C)C(=O)c2ccc(NC(=O)CC(F)(F)F)cc2OC[C@H](C)N(C(=O)C2CCCCC2)C[C@H]1C | . | 0 | . | . | .
COc1ccc(CN(C)C[C@H]2Oc3ccc(NC(=O)Nc4ccc(F)cc4)cc3CC(=O)N([C@@H](C)CO)C[C@@H]2C)cc1 | 102* | -54 | . | 5 | .
CO[C@H]1CN(C)C(=O)c2ccc(NC(=O)C3CC3)cc2OC[C@@H](C)N(Cc2cccnc2)C[C@H]1C | 6 | -2 | . | 5 | .
Oc1ccc(Cl)cc1C1=NNC(c2cccs2)C1 (stereo not given) | -9 | -55 | 112 | 0 | 2
O=C(/C=C/c1ccccc1Cl)NCc1ccccc1 | -4 | . | 83 | 2 | 3
COc1cc(NC(=O)c2ccc([N+](=O)[O-])o2)ccc1NC(=O)c1ccco1 | -7 | -22* | 92 | -2 | 6
